This passage reports Ki, Activity and EC50 results from ChEMBL document CHEMBL1142924, “N(6)-[(hetero)aryl/(cyclo)alkyl-carbamoyl-methoxy-phenyl]-(2-chloro)-5'-N-ethylcarboxamido-adenosines: the first example of adenosine-related structures with potent agonist activity at the human A(2B) adenosine receptor” (Bioorg Med Chem, 2007).

In one experiment the target is T1, Adenosine receptor A3 (Homo sapiens, UniProt P0DMS8).
T1 sequence (P0DMS8 whole entry): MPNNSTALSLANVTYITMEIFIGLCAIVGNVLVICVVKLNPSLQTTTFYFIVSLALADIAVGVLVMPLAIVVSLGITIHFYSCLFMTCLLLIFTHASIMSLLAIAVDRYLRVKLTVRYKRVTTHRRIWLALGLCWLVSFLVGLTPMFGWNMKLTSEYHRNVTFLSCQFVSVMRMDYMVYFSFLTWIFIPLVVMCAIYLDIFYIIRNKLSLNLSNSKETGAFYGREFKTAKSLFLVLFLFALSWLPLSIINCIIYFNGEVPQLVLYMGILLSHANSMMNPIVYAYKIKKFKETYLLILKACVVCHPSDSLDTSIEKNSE
Briefly: Displacement of [125I]ABMECA from human adenosine A3 receptor expressed in CHO cells. On the technique in general: Loss of bound radioactivity is the signal in a displacement assay; it reports binding, not function.

The target in another experiment is Adenosine receptor A2a (Homo sapiens, UniProt P29274). Briefly: Displacement of [3H]CGS-21680 from human adenosine A2A receptor expressed in CHO cells. Format: cell-based. Set-up: concentration or dose not given beside the values.
The target of the next experiment is T2, Adenosine receptor A1 (Homo sapiens, UniProt P30542).
T2 sequence (P30542 whole entry): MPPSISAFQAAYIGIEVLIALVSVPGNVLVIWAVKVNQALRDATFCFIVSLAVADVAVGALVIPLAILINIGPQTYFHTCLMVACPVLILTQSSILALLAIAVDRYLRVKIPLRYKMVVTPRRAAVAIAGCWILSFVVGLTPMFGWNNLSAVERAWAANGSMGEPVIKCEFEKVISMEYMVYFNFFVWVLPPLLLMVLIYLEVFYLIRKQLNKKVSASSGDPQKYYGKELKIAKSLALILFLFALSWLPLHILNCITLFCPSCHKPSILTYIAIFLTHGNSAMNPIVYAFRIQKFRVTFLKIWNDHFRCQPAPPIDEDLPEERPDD
Briefly: Displacement of [3H]CHA from human adenosine A1 receptor expressed in CHO cells. It is filed as cell-based. In short, it runs like this: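 Human A1 in CHO cell membranes, pretreated with adenosine deaminase 2 IU/mL for 30 min at 37 °C. 50 µg protein per assay incubated with 1 nM [³H]CHA and 6–8 agonist concentrations in 50 mM Tris-HCl pH 7.4 for 150 min at 25 °C. Nonspecific binding defined by 10 µM CHA. Separated by GF/B filtration, counted by scintillation. Ki from IC50 via Cheng–Prusoff.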

The target of the next experiment is T3, Adenosine receptor A2b (Homo sapiens, UniProt P29275).
T3 sequence (P29275 whole entry): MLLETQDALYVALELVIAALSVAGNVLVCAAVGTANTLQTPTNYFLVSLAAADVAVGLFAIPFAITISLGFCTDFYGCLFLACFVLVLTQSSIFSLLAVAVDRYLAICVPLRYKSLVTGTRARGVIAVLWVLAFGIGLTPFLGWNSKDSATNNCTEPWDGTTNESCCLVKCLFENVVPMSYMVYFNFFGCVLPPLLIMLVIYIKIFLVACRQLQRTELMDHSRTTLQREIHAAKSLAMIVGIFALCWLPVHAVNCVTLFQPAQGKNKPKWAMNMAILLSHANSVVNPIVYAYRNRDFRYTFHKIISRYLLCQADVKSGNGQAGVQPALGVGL
Briefly: Agonist activity at human adenosine A2B receptor expressed in CHO cells assessed as stimulation of cAMP production. It is filed as functional, cell-based. Put shortly: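 CHO cells stably expressing human A2B, grown in DMEM/F12 with 10% serum and G418, trypsinized and pelleted. 1 × 10⁶ cells/assay preincubated 10 min at 37 °C with adenosine deaminase 2 IU/mL and Ro 20-1724. Ligands at 1 nM–10 µM added for 5 min, stopped with cold 6% TCA, ether-extracted. cAMP read by [³H]cAMP competition protein binding. EC50 from sigmoid non-linear regression; 3–4 experiments in duplicate.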

Chain of Adenosine receptor A2a (P29274 whole entry): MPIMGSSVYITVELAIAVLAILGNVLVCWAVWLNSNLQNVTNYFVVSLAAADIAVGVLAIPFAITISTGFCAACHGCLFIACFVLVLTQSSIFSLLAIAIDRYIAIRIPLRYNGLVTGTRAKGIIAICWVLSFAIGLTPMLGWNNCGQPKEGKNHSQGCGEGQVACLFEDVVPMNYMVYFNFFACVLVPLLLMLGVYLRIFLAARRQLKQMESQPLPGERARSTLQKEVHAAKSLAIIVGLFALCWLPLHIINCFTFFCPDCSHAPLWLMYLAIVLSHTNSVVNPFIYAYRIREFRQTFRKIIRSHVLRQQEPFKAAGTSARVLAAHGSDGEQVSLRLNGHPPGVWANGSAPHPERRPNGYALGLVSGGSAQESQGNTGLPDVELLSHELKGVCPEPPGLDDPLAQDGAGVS

In general, Ki refers to a measure of affinity in units of concentration, obtained from inhibition or displacement. Broadly, the EC50 is the midpoint of the concentration-response curve. For the compound `CCNC(=O)[C@H]1O[C@@H](n2cnc3c(Nc4ccc(OCC(=O)Nc5ccc(OC)c(OC)c5)cc4)ncnc32)[C@H](O)[C@@H]1O`, the Ki on Adenosine receptor A3 was 53.2 nM; at Adenosine receptor A2a, over 1000 nM; at Adenosine receptor A1 it was 7.7 nM. Also, on Adenosine receptor A2a, the Activity was determined as 30%. On Adenosine receptor A2b, the EC50 stood at 45.4 nM.
For `CCNC(=O)[C@H]1O[C@@H](n2cnc3c(Nc4ccc(OCC(=O)Nc5ccc(C(C)(C)C)cc5)cc4)ncnc32)[C@H](O)[C@@H]1O`, in that order: 40.2 nM, over 1000 nM, 18.6 nM, 1% and 16.4 nM.
With `CCNC(=O)[C@H]1O[C@@H](n2cnc3c(Nc4ccc(OCC(=O)NCc5ccccc5)cc4)ncnc32)[C@H](O)[C@@H]1O`, the figures for the Ki at Adenosine receptor A3, at Adenosine receptor A2a and at Adenosine receptor A1 were 82.7 nM, over 1000 nM and 20.4 nM, respectively. At Adenosine receptor A2a, this compound yielded an Activity of 49%. Also, the EC50 on Adenosine receptor A2b was 150 nM.
For `CCNC(=O)[C@H]1O[C@@H](n2cnc3c(Nc4ccc(OCC(=O)Nc5ccncc5)cc4)ncnc32)[C@H](O)[C@@H]1O`, in that order: 42.3 nM, over 1000 nM, 11.2 nM, 37% and 32.3 nM.
With `CCNC(=O)[C@H]1O[C@@H](n2cnc3c(Nc4ccc(OCC(=O)Nc5ccc(Cl)cc5)cc4)ncnc32)[C@H](O)[C@@H]1O`, the Ki is 34.2 nM on Adenosine receptor A3, over 1000 nM at Adenosine receptor A2a and 3.1 nM on Adenosine receptor A1. Also, the Activity on Adenosine receptor A2a is 35%. Besides, on Adenosine receptor A2b, the EC50 was determined as 12.3 nM.
`CCNC(=O)[C@H]1O[C@@H](n2cnc3c(Nc4ccc(OCC(=O)Nc5ccccc5)cc4)nc(Cl)nc32)[C@H](O)[C@@H]1O`: the Ki at Adenosine receptor A3 was 107 nM; on Adenosine receptor A2a, over 1000 nM; on Adenosine receptor A1, 30.5 nM. Also, at Adenosine receptor A2a, the Activity is 36%. Besides, the EC50 at Adenosine receptor A2b was found to be 42.6 nM.
For `CCNC(=O)[C@H]1O[C@@H](n2cnc3c(Nc4ccc(OCC(=O)Nc5ccccc5C(F)(F)F)cc4)ncnc32)[C@H](O)[C@@H]1O`, in that order: 115 nM, over 1000 nM, 31.6 nM, 1% and 107 nM.
For `CCNC(=O)[C@H]1O[C@@H](n2cnc3c(Nc4ccc(OCC(=O)Nc5ccc(OC)cc5)cc4)nc(Cl)nc32)[C@H](O)[C@@H]1O`, the figures for the Ki on Adenosine receptor A3, at Adenosine receptor A2a and on Adenosine receptor A1 were 101 nM, over 1000 nM and 50.4 nM, respectively. The compound further returned an Activity on Adenosine receptor A2a of 27%. Further, the EC50 at Adenosine receptor A2b stood at 360 nM.
For `CCNC(=O)[C@H]1O[C@@H](n2cnc3c(Nc4ccc(OCC(=O)NCc5ccccc5)cc4)nc(Cl)nc32)[C@H](O)[C@@H]1O`, in that order: 75.7 nM, over 1000 nM, 22.6 nM, 49% and 175 nM.
As to `CCNC(=O)[C@H]1O[C@@H](n2cnc3c(Nc4ccc(OCC(=O)NCc5ccc(OC)cc5)cc4)ncnc32)[C@H](O)[C@@H]1O`, the figures for the Ki on Adenosine receptor A3, at Adenosine receptor A2a and on Adenosine receptor A1 were 65.4 nM, over 1000 nM and 28.3 nM, respectively. Also, the Activity at Adenosine receptor A2a was determined as 1%. The EC50 on Adenosine receptor A2b was determined as 240 nM.
Regarding `CCNC(=O)[C@H]1O[C@@H](n2cnc3c(Nc4ccc(OCC(=O)Nc5ccc(I)cc5)cc4)ncnc32)[C@H](O)[C@@H]1O`, the Ki on Adenosine receptor A3 is 85.2 nM; on Adenosine receptor A2a, over 1000 nM; on Adenosine receptor A1, 5.2 nM. This compound also returned an Activity on Adenosine receptor A2a of 28%. On Adenosine receptor A2b, the EC50 amounted to 30.2 nM.
For `CCNC(=O)[C@H]1O[C@@H](n2cnc3c(Nc4ccc(OCC(=O)Nc5ccc(OC)cc5)cc4)ncnc32)[C@H](O)[C@@H]1O`, in that order: 25.3 nM, over 1000 nM, 4.7 nM, 42% and 32.4 nM.
In the case of `CCNC(=O)[C@H]1O[C@@H](n2cnc3c(Nc4ccc(OCC(=O)Nc5cc(OC)cc(OC)c5)cc4)ncnc32)[C@H](O)[C@@H]1O`, the Ki was 78.6 nM on Adenosine receptor A3, over 1000 nM on Adenosine receptor A2a and 15.3 nM on Adenosine receptor A1. Besides, the Activity at Adenosine receptor A2a is 13%. For the same compound, the EC50 on Adenosine receptor A2b is 53.6 nM.
For `CCNC(=O)[C@H]1O[C@@H](n2cnc3c(Nc4ccc(OCC(=O)Nc5ccc6c(c5)OCO6)cc4)ncnc32)[C@H](O)[C@@H]1O`, in that order: 81.4 nM, over 1000 nM, 8.4 nM, 5% and 35.5 nM.
Consider `CCNC(=O)[C@H]1O[C@@H](n2cnc3c(Nc4ccc(OCC(=O)Nc5ccc(N6CCOCC6)cc5)cc4)ncnc32)[C@H](O)[C@@H]1O`, for which the Ki at Adenosine receptor A3 was 320 nM; on Adenosine receptor A2a, over 1000 nM; on Adenosine receptor A1, 77.5 nM. Further, the Activity at Adenosine receptor A2a is 1%. In addition, on Adenosine receptor A2b, the EC50 is 300 nM.
For `CCNC(=O)[C@H]1O[C@@H](n2cnc3c(Nc4ccc(OCC(=O)NC5CCCCC5)cc4)nc(Cl)nc32)[C@H](O)[C@@H]1O`, in that order: 95.8 nM, over 1000 nM, 30.8 nM, 46% and 302 nM.
For `CCNC(=O)[C@H]1O[C@@H](n2cnc3c(Nc4ccc(OCC(=O)NC5CCCCC5)cc4)ncnc32)[C@H](O)[C@@H]1O`, in that order: 72.5 nM, over 1000 nM, 16.2 nM, 40% and 315 nM.
For `CCNC(=O)[C@H]1O[C@@H](n2cnc3c(Nc4ccc(OCC(=O)Nc5ccc(F)cc5)cc4)ncnc32)[C@H](O)[C@@H]1O`, in that order: 72.3 nM, over 1000 nM, 2.3 nM, 48% and 15.2 nM.
Take `CCNC(=O)[C@H]1O[C@@H](n2cnc3c(Nc4ccc(OCC(=O)Nc5ccc(Br)cc5)cc4)ncnc32)[C@H](O)[C@@H]1O`: the results for the Ki at Adenosine receptor A3, on Adenosine receptor A2a and on Adenosine receptor A1 were 36.4 nM, over 1000 nM and 3.5 nM, respectively. Also, on Adenosine receptor A2a, the Activity was 26%. Further, the EC50 on Adenosine receptor A2b was 10.5 nM.
For `CCNC(=O)[C@H]1O[C@@H](n2cnc3c(Nc4ccc(OCC(=O)Nc5ccccc5)cc4)ncnc32)[C@H](O)[C@@H]1O`, in that order: 38.4 nM, over 1000 nM, 8.5 nM, 45% and 7.3 nM.
